# CSC inhib: blocks cancer stem cells; cancer stem cell-like cells viability, luminescence; inhibition, % at 7.5 µM; 300,000 compounds, 1.1% hits; in the data active = inhibition above about 75%; tested in HMLE shEcad cells
# Efflux pump mplx: blocks antifungal efflux pumps in multiplex yeast assay. S. cerevisiae Candida pump triplex, Nile Red efflux. inhibition, % at 10 µM. 330,000 compounds, 0.44% hits;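 active = plate passing quality check with inhibition over a set limit, or well fluorescence over plate mean plus 4 SD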;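 also: Nile Red retained in pooled yeast measured as flow cytometry median fluorescence; 0% = buffer negative control and 100% = Enniatin B positive control; higher means more Nile Red kept so more efflux inhibition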
# Beta cell apopt: blocks beta cell apoptosis. INS-1E cytokine-induced death, ATP luminescence, 48 h; percent of positive-control rescue, neutral wells zero. protection from apoptosis, % (test concentration not listed). 300,000 compounds, 0.8% hits. AID 435005;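 active = Every replicate reaches about 75%, or at least half do and their mean reaches it too, limit read from the data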;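 also: 0% = cytokine-treated negative control wells and 100% = positive control rescue; higher means more ATP so stronger rescue from cytokine killing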
# Mot1-301 SUMO: blocks SUMOylation pathway, rescuing yeast Mot1-301 growth; AID 2716; S. cerevisiae Mot1-301 growth rescue, ATP luminescence, 38.5C; percent above DMSO median, 100 means doubled; growth rescue, % at 18.8 µM; 320,000 compounds, 1% hits;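 active = every valid replicate shows activation above 250% relative to neutral control wells; inactive = the rest, any valid replicate at or below 250%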;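 also: OY570 slx delta 5 strain wells were the positive control but not used for scaling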
# WT yeast gro inh: growth inhibition of WT yeast, mitochondrial fusion screen; mitochondrial fusion phenotypic screen, WT strain; inhibition, % at 10 µM; 190,000 compounds, 2.1% hits; AID 1362; in the data active = inhibition above about 58%; tested in S. cerevisiae
# T cruzi repl: T. cruzi replication inhibition; AID 1885; 300,000 compounds, 1.4% hits; inhibition, % (no concentration beside the values); T. cruzi beta-gal in NIH3T3, luminescence, 90 h;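 active = mean inhibition across valid replicates above about 55%, limit read from the data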;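 also: signal also drops with host cell toxicity which is not excluded here; 0% = plate median of DMSO wells and 100% = zero luminescence signal; higher percent means less beta-gal luminescence so fewer parasites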
#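 System: mouse NIH/3T3 fibroblasts infected with β-gal-expressing T. cruzi Tulahuen C4 / Input: NIH/3T3 cells, 5,000 per well / Buffer or medium: Low-serum DMEM with 2% FBS / Probe or stimulus: 5000 reporter trypomastigotes per well / Schedule: ≥90 h infection period, 3 h prior cell attachment / Measured by: GalScreen luminescence, 60 min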
# Starred values were filed as active, the others as inactive; . = no result shown. Sampled rows, rich in hits. Any-hit rate of the full collection: about 4.8%.
SMILES,CSC inhib,Efflux pump mplx,Beta cell apopt,Mot1-301 SUMO,WT yeast gro inh,T cruzi repl
COc1ccc(C(CCN2CCOCC2)c2c(O)cc(OC)cc2OC)cc1 (stereo unspecified),-1.2,0.0,-4.8,10.5,.,-13.6
COc1nnc(-c2ccc(N3CCCCC3)c(NC(=O)C3CCCCC3)c2)c2ccccc12,32.7,-0.1,78.7*,-13.8,5.7,34.2
CCOC(=O)C(C)(C)N(Cc1ccc(Cl)cc1)S(=O)(=O)c1ccc(Cl)c([N+](=O)[O-])c1,109.4*,0.0,-0.9,6.6,20.2,4.4
COc1cc(/C=C(\C#N)C(=O)NC2CCCCC2C)ccc1OS(=O)(=O)c1ccc(C)cc1 (stereo unspecified),156.7*,0.1,17.6,-2.7,23.5,45.9
C=C(CC[C@@H](O)C(C)(C)O)[C@H]1CC[C@]2(C)[C@@H]1CCC1[C@@]3(C)CCC(=O)C(C)(C)C3CC[C@]12C (stereo partly specified),109.3*,0.6,9.7,116.5,.,.
CC(NC(=O)c1ccco1)C(=O)N1CCCCC1 (stereo unspecified),-9.9,-0.1,-4.0,-12.5,.,1.7
COc1ccc(-c2nc(CN3CCCCC3c3cccnc3)c(C)o2)c(F)c1 (stereo unspecified),2.8,0.0,3.9,2.6,-11.3,64.4*
Cc1ccc(/C(C#N)=C\c2ccc(N3CCOCC3)o2)cc1,36.0,0.0,0.0,30.6,-18.2,57.8*
NC(N)=N/N=C/c1ccc(Cl)cc1Cl,6.6,-0.1,4.1,0.9,.,62.0*
C/C(=N\Nc1nc(C)cc(-c2ccccc2)n1)c1ccc(C)o1,0.3,-0.1,19.8,-9.4,-6.7,-3.9
CCN(CC)S(=O)(=O)c1ccc(OC(C)C)c(NC(=O)c2c3c(nc4ccccc24)CCN(Cc2ccccc2)C3)c1,.,-0.2,13.5,-4.1,0.8,47.7
Cc1ccccc1N=Nc1c(O)n(C)c2ccccc12,-13.2,-0.2,-4.6,6.2,.,-27.3
NC(=O)[C@H]1CC2(CC(c3cccc(NC(=O)CC(c4ccccc4)c4ccccc4)c3)=NO2)CN1C(=O)CC(c1ccccc1)c1ccccc1 (stereo partly specified),13.2,0.2,-3.2,355.3*,.,48.0
O=S(=O)(Cc1ccccc1)NCC1CCCN(Cc2ccc(F)c(F)c2)C1 (stereo unspecified),2.3,0.2,5.7,-9.4,-6.3,60.9*
Cc1ccc(Sc2ncccc2C(N)=O)cc1,-9.0,0.0,.,50.1,.,-3.0
O=Nc1c(-c2c(O)[nH]c3cc(Br)ccc23)[nH]c2ccccc12,103.4*,-0.1,10.1,71.7,.,3.2
O=C(NNc1ccccc1)C(=O)N1CCCCC1,110.8*,-0.2,.,279.2,50.6,24.8
O=C(OCC#CCSc1nnc(-c2cccc3ccccc23)o1)c1cnc[nH]1,.,-0.4,-1.1,-17.2,.,.
COc1cccc(/C=N/Nc2ccnc(=O)[nH]2)c1O,9.4,-0.1,92.7*,11.4,.,-13.1
Cc1cc(C)nc(N/N=C/c2cc(Br)ccc2O)n1,40.5,0.0,88.0*,.,.,10.8
CCOC(=O)c1cnc2ccc(C)cc2c1NCCO,6.2,-0.2,6.9,.,-11.7,0.7
CSc1ccc(CN(C)C(=O)c2cc3ccccc3o2)cc1,3.8,0.0,-1.8,-4.3,.,18.9
COc1cc(/C=N/NC(=O)CCC(=O)Nc2ccc(F)cc2)ccc1O,2.7,0.0,-5.6,-4.4,.,-33.8
COc1ccc(C(=O)NC(=S)N(C)C2CCCCC2)cc1Br,21.3,-0.5,11.9,3.1,.,59.5*
CCn1c(=O)c2cc(C(=O)NCCN(C)C)sc2c2ccccc21,1.4,-0.1,5.5,16.1,.,22.2
SMILES,CSC inhib,Efflux pump mplx,Beta cell apopt,Mot1-301 SUMO,WT yeast gro inh,T cruzi repl
O=C(CN1CCC(c2nc3ccccc3s2)CC1)N1CCCCC1,0.1,-0.1,0.9,-23.7,-6.0,8.6
CCC(=O)c1cc(F)c(N2CCN(S(=O)(=O)c3ccc(C)cc3)CC2)cc1C,34.3,-0.1,64.4,-4.3,10.2,58.9*
CC(C)c1ccc(CNc2ccc([N+](=O)[O-])cn2)cc1,3.0,0.1,0.0,19.0,25.6,7.5
O=C(CN1C(=O)c2ccccc2S1(=O)=O)NC(Nc1ccccc1F)C(Cl)(Cl)Cl (stereo unspecified),-0.7,-0.2,-2.5,-2.5,9.4,-9.3
NCCCn1c(C(=O)c2cc(Cl)c(N)c(Cl)c2)c2ccc([N+](=O)[O-])cc2[n+]1[O-],50.8,0.0,86.9*,127.7,.,24.3
Cc1ccc(C)c(C(=O)CSc2nc(C)cc(=O)[nH]2)c1,-7.4,-0.1,2.5,-20.7,.,-4.6

# Screening data as filed in PubChem.
